Results on 13 molecules are retold here after ChEMBL document CHEMBL1130022, “Novel heterocyclic-fused pyridazinones as potent and selective phosphodiesterase IV inhibitors” (J Med Chem, 1997).

Assay [1] deals with T1, Phosphodiesterase 3 (Homo sapiens, UniProt Q14432+Q13370). Kind of assay: Inhibition of guinea pig ventricular Phosphodiesterase 3 at 20 uM. Particulars: Cavia porcellus, target entry is the homologue from another species. Format: protein assay. Summed up:
(§1)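 Guinea pig ventricular PDE III/IV resolved by Mono-Q anion exchange (50–1000 mM sodium acetate gradient, Bis-Tris pH 6.5); isoenzymes characterized by substrate selectivity, Ca2+/calmodulin and selective inhibitors; pools stored -20 °C with 1 g/L BSA. Thompson–Strada assay, cAMP substrate 0.25 μM, duplicates; drugs in DMSO; IC50 by nonlinear regression or % inhibition at stated concentration, n = 3, ±SEM.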

Assay [2] addresses T2, Phosphodiesterase 4 (Homo sapiens, UniProt P27815+Q08499+Q07343+Q08493). Kind of assay: Inhibition of guinea pig ventricular Phosphodiesterase 4. Format: protein assay, Cavia porcellus. Particulars: target entry is the homologue from another species.
Assay [3] addresses Phosphodiesterase 4 (Rattus norvegicus) (UniProt P14270+P14646+P14644+P54748). Put plainly: Displacement of [3H]rolipram from rat brain membranes at 10 uM. Format: cell membranes. Particulars: Membrane.
Assay [4] has as its target T1, Phosphodiesterase 3. Put plainly: Inhibition of guinea pig ventricular Phosphodiesterase 3 at 200 uM. The settings on record: Cavia porcellus, target entry is the homologue from another species.
Assay [5] addresses T1, Phosphodiesterase 3. Put plainly: Inhibition of guinea pig ventricular Phosphodiesterase 3. In kind it is protein assay, Cavia porcellus. The settings on record: target entry is the homologue from another species.
Assay [6] deals with T2, Phosphodiesterase 4. Put plainly: Inhibition of guinea pig ventricular Phosphodiesterase 4 at 200 uM. Format: protein assay. Particulars: Cavia porcellus, target entry is the homologue from another species. Summed up:
as §1

As to `CCOC(=O)c1sc2c(=O)n(Cc3ccccc3)nc(-c3ccccc3)c2c1C`, the inhibition at Phosphodiesterase 3 [1] was determined as 20%. Also, the IC50 at Phosphodiesterase 4 [2] was found to be 11 µM.

Turning to `Cc1nnc2c(O)n(Cc3ccccc3)nc(-c3ccccc3)c1-2`, the 50% inhibitory concentration (IC50) against Phosphodiesterase 4 [2] worked out at 3.1 µM. Further, the inhibition in assay [3] is 54%; at Phosphodiesterase 3 [4], 60%.

`COc1ccc(C2CNC(=O)C2)cc1OC1CCCC1` (centres undefined) [ROLIPRAM]: on Phosphodiesterase 3 [5], the IC50 came out at 242 µM.

In turn, `CCOC(=O)c1nc2c(O)n(CC)nc(-c3ccccc3)c-2c1C` showed an inhibition at Phosphodiesterase 3 [1] of 30%. At Phosphodiesterase 4 [2], this molecule came in with an IC50 of 0.6 µM.

In the case of `CCn1nc(-c2ccccc2)c2c(C)nn(C)c2c1=O`, the inhibition was 35% against Phosphodiesterase 3 [1] and 46% in assay [3]. The IC50 on Phosphodiesterase 4 [2] stood at 7.4 µM.

Regarding `CCOC(=O)c1sc2c(=O)n(CC)nc(-c3cccc(Cl)c3)c2c1C`, on Phosphodiesterase 3 [1], the inhibition was found to be 56%. This molecule returned a half-inhibitory concentration (IC50) on Phosphodiesterase 4 [2] of 0.8 µM.

Molecule `CCn1nc(-c2ccccc2)c2c(C)nnc-2c1O` gave an inhibition on Phosphodiesterase 3 [1] of 35%. Also, on Phosphodiesterase 4 [2], the IC50 was determined as 2 µM.

For the molecule `CCOC(=O)c1sc2c(=O)n(CC)nc(-c3ccccc3)c2c1C`, the IC50 is 5.9 µM at Phosphodiesterase 3 [5] and 0.9 µM against Phosphodiesterase 4 [2].

As to `CCOC(=O)c1sc2c(=O)n(CC)nc(-c3cccc([N+](=O)[O-])c3)c2c1C`, at Phosphodiesterase 3 [1], the inhibition turned out to be 25%. For the same molecule, the IC50 on Phosphodiesterase 4 [2] is 1.3 µM.

For the molecule `CCn1nc(-c2ccccc2)c2c(c1=O)N(C)CC(C#N)=C2C`, the inhibition against Phosphodiesterase 3 [1] was 51%. The molecule also returned a 50% inhibitory concentration (IC50) against Phosphodiesterase 4 [2] of 1.1 µM.

For `CCOC(=O)c1nc2c(O)n(Cc3ccccc3)nc(-c3ccccc3)c-2c1C`, the inhibition against Phosphodiesterase 3 [1] came out at 33%; in assay [3], 28%. For the same molecule, the 50% inhibitory concentration (IC50) on Phosphodiesterase 4 [2] turned out to be 31 µM.

Turning to `Cc1nn(C)c2c(=O)n(Cc3ccccc3)nc(-c3ccccc3)c12`, the inhibition on Phosphodiesterase 4 [6] turned out to be 45%; in assay [3], 11%; at Phosphodiesterase 3 [4], 30%.

On to `O=c1c2cccnc2c(-c2cccc(Cl)c2)nn1Cc1ccncc1`, for which the values for the IC50 at Phosphodiesterase 3 [5] and at Phosphodiesterase 4 [2] were 5.1 µM and 0.056 µM, respectively.

Broadly, the inhibition is the share of the control response that was lost under treatment. Low values mean a response near the control, high ones a response far below the control. In general, IC50 refers to the concentration needed to halve the response being measured. Read a low IC50 as inhibition by little substance.
